Calls of active or inactive are those of the source. No cut-off for these calls is given here.
Legend:
[1] = target: Cyclin-dependent kinase 2 (Homo sapiens) (UniProt P24941); experiment: Inhibition of CDK2 at 1 uM
[2] = target: Mitogen-activated protein kinase kinase kinase 11 (Homo sapiens, UniProt Q16584); experiment: Inhibition of GST-MLK3 expressed in baculovirus
[3] = target: Mitogen-activated protein kinase 8 (Homo sapiens) (UniProt P45983); experiment: Inhibition of JNK1 at 1 uM
[4] = target: Cyclin-dependent kinase 1 (Homo sapiens) (UniProt P06493); experiment: Inhibition of CDK1 at 1 uM
Chain of Cyclin-dependent kinase 1 (Homo sapiens) (P06493 whole entry, looked up): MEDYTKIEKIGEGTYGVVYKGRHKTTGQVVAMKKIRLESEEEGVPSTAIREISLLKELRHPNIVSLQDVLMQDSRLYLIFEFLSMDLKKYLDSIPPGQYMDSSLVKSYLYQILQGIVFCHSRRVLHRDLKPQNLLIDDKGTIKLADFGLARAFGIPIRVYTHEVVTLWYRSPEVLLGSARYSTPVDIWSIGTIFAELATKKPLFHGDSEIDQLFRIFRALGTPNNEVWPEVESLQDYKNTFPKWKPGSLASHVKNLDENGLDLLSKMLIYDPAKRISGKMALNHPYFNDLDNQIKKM

[5] = target: Angiopoietin-1 receptor (Homo sapiens) (UniProt Q02763); experiment: Inhibition of TIE2 at 1 uM
[6] = target: T1, Mitogen-activated protein kinase kinase kinase 9 (Homo sapiens, UniProt P80192); experiment: Inhibition of GST-MLK1 expressed in baculovirus
[7] = target: Fibroblast growth factor receptor 1 (Homo sapiens) (UniProt P11362); experiment: Inhibition of FGFR1 at 1 uM
[8] = target: Mitogen-activated protein kinase kinase kinase 10 (Homo sapiens, UniProt Q02779); experiment: Inhibition of GST-MLK2
Chain of Mitogen-activated protein kinase kinase kinase 10 (Q02779 whole entry): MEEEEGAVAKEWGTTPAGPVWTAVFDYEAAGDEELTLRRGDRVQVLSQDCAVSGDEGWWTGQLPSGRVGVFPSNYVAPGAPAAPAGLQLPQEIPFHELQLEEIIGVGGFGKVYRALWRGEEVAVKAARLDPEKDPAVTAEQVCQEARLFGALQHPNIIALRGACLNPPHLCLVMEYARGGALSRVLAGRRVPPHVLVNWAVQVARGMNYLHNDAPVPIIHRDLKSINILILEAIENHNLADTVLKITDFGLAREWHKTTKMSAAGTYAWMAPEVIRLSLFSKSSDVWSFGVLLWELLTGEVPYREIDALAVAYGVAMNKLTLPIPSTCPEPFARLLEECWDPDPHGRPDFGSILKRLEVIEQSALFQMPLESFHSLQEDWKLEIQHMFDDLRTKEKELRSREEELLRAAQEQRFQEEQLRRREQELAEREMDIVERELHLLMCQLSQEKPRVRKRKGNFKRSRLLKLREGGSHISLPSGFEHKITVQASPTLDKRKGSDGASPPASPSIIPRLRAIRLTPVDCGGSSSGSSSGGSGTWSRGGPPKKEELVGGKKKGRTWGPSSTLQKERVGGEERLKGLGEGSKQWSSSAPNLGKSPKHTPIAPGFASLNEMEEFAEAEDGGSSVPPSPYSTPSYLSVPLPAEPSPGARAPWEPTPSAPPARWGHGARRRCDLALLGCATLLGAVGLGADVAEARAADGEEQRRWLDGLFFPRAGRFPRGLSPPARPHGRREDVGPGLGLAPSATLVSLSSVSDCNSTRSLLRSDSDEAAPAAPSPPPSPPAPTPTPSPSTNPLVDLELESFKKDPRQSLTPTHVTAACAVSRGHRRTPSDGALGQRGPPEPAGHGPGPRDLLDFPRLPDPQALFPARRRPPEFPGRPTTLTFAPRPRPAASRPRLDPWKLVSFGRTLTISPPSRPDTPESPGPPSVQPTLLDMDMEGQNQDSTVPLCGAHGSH

[9] = target: Mitogen-activated protein kinase 14 (Homo sapiens) (UniProt Q16539); experiment: Inhibition of p38-alpha at 1 uM
[10] = target: Epidermal growth factor receptor (Homo sapiens) (UniProt P00533); experiment: Inhibition of EGFR at 1 uM
Chain of Epidermal growth factor receptor (Homo sapiens) (P00533 whole entry): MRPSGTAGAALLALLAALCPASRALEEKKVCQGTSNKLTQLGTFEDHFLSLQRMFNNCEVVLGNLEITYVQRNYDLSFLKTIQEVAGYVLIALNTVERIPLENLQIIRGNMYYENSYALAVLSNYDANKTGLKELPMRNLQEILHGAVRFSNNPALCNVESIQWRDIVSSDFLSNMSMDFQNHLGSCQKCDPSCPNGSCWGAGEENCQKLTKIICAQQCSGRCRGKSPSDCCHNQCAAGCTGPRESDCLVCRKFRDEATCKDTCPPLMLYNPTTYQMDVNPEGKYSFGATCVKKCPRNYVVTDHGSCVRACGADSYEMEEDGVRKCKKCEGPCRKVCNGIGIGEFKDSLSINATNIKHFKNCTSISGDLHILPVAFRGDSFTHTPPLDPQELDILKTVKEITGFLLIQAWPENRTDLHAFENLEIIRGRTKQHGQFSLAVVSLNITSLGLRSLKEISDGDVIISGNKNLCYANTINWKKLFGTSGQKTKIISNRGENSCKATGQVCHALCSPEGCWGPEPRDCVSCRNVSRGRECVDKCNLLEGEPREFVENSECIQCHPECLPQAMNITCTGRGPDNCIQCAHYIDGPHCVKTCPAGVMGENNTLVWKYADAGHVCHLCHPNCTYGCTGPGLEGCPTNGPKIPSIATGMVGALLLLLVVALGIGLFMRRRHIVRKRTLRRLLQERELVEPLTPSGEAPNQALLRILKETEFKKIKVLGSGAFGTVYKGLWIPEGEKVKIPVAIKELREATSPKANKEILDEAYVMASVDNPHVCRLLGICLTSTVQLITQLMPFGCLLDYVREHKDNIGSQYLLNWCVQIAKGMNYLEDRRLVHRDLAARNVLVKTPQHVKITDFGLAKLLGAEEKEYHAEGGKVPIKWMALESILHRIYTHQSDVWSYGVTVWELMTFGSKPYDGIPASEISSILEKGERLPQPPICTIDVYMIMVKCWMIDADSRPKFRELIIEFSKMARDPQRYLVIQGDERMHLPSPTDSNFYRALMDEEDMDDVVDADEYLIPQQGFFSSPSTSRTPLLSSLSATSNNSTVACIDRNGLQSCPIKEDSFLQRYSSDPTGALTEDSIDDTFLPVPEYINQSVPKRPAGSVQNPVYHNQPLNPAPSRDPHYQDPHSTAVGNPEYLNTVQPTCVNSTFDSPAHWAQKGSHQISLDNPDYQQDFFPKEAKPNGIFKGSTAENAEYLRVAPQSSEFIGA

[11] = target: Insulin receptor (Homo sapiens) (UniProt P06213); experiment: Inhibition of IRKbeta at 1 uM
[12] = target: T1, Mitogen-activated protein kinase kinase kinase 9; experiment: Inhibition of MKK4 phosphorylation in MLK1 transfected CHO cells at 1 uM after 1 hr; format: functional, cell-based
Summary of the method: (§1)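 CHO cells transfected with MLK1 plus dominant-negative MKK4 cDNA. Compound exposure 1 h, tested up to 1 µM. Phospho-MKK4 read by ELISA.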
Target sequence in this assay (P80192 whole entry): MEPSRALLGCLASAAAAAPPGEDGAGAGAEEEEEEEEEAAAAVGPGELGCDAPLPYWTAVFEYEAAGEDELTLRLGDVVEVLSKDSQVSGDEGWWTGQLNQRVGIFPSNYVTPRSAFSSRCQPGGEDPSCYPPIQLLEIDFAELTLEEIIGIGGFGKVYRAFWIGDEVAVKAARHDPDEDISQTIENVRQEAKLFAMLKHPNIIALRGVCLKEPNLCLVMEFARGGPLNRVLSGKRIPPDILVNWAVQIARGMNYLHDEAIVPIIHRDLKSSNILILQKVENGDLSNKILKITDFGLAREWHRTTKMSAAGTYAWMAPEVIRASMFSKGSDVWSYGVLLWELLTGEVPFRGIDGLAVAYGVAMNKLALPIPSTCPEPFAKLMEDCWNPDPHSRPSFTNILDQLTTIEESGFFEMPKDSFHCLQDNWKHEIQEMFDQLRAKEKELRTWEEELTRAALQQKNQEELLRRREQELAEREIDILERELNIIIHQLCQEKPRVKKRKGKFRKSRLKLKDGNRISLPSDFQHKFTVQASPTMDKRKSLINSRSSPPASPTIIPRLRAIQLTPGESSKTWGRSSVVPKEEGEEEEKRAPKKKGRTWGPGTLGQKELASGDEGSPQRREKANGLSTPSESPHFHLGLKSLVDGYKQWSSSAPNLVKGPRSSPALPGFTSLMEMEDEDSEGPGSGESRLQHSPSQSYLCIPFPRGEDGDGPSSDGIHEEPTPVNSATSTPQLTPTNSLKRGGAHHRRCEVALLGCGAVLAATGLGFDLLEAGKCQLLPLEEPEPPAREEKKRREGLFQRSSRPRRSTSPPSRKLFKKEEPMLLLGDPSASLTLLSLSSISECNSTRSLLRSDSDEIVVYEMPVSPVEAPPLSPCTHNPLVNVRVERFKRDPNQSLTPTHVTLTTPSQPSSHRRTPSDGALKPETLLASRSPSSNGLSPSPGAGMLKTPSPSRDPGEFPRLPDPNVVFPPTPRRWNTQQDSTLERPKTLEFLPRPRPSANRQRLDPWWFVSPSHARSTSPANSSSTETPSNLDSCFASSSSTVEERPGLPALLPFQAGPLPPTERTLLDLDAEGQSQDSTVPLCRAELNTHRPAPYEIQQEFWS

Protein kinase C (PKC) = experiment: Inhibition of PKC; format: protein assay, Homo sapiens
[13] = target: T2, Choline O-acetyltransferase (Rattus norvegicus) (UniProt P32738); experiment: Enhancement of choline acetyltransferase activity in embryonic rat spinal cord at 300 nM
T2 sequence (whole entry): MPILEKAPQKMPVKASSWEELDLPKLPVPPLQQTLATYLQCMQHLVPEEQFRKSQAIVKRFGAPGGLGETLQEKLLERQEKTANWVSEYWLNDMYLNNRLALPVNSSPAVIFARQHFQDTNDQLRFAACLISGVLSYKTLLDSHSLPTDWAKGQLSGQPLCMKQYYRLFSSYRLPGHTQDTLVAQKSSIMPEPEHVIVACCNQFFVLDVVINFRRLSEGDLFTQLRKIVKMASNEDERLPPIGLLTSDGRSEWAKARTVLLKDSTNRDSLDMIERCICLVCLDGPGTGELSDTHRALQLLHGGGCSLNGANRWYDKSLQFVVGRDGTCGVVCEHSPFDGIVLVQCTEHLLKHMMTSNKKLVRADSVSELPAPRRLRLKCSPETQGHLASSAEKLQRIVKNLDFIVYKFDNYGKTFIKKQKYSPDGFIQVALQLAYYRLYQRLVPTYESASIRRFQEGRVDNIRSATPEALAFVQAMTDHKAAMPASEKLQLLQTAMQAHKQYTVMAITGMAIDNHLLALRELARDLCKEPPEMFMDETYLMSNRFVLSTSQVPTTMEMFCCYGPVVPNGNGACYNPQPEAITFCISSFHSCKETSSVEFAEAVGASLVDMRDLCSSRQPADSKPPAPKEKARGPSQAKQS
Summary of the method: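 Embryonic rat spinal cord cultures; compounds at 300 nM, ChAT activity measured after 2 days in culture, expressed as percent of basal (100%). K-252a run as internal control. Mean ± standard deviation of three independent experiments.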

[14] = target: Platelet-derived growth factor receptor beta (Homo sapiens) (UniProt P09619); experiment: Inhibition of PDGFRbeta at 1 uM
[15] = target: High affinity nerve growth factor receptor (Homo sapiens, UniProt P04629); experiment: Inhibition of TrkA
Chain of High affinity nerve growth factor receptor (P04629 whole entry): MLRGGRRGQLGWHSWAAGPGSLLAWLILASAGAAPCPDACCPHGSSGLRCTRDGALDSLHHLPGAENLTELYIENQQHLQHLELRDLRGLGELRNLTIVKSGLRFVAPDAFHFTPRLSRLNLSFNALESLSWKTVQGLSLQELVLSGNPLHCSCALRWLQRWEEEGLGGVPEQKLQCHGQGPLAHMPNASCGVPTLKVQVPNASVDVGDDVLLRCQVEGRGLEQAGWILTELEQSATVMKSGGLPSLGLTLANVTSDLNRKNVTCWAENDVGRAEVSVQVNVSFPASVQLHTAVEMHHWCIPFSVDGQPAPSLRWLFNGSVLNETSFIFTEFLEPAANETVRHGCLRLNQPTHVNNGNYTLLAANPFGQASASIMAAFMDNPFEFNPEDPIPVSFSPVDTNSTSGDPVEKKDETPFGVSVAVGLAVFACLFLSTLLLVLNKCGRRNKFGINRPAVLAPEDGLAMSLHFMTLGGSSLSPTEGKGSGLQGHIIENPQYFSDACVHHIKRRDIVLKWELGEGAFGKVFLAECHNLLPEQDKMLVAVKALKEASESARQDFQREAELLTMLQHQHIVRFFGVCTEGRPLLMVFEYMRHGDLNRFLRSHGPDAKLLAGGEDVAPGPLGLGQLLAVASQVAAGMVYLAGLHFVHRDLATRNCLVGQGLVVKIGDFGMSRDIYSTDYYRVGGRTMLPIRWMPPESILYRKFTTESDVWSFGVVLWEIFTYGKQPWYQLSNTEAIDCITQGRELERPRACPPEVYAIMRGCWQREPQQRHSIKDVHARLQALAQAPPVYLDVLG

[16] = target: Vascular endothelial growth factor receptor 2 (Homo sapiens, UniProt P35968); experiment: Inhibition of VEGFR2
[17] = target: T1, Mitogen-activated protein kinase kinase kinase 9; experiment: Inhibition of MKK4 phosphorylation in MLK1 transfected CHO cells after 1 hr; format: functional, cell-based; summary of the method: as §1
Target sequence in this assay (P80192 whole entry): as the sequence (P80192 whole entry) above

Chain of Mitogen-activated protein kinase 8 (Homo sapiens) (P45983 whole entry): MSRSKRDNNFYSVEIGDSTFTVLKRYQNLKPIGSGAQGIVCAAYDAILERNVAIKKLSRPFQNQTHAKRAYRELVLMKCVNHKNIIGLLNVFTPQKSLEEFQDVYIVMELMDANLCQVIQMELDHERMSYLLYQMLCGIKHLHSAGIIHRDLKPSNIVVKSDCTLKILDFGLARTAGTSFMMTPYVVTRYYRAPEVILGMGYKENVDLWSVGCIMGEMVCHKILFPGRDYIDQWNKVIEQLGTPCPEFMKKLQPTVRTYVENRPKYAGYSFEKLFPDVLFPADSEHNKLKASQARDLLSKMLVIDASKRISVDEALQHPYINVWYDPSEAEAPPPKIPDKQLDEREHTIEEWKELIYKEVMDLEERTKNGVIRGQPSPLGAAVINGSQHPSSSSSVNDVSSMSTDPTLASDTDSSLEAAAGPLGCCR

Work on `O=C1NCc2c3c(c4[nH]c5ccccc5c4c21)Cc1ccccc1-3` yielded an inhibition [1] of less than 30%, an IC50 [2] of 87 nM and an inhibition [3] of less than 30%. The inhibition [4] was less than 30%, the inhibition [5] was less than 30% and the IC50 [6] was 167 nM. For the same molecule, the inhibition [7] was less than 30%, the IC50 [8] was 2660 nM and the inhibition [9] was less than 30%. The inhibition [10] was less than 30%, the inhibition [11] was less than 30% and the Inhibition [12] was 22%. It also gave an IC50 (Protein kinase C (PKC)) greater than 1000 nM, an Activity [13] of 155% and an inhibition [14] of less than 30%.
`O=C1NCc2c1c1c(c3sc4ccccc4c23)Cc2ccccc2-1` gave an IC50 [2] of 157 nM and an IC50 [6] of 482 nM.
Work on `O=C1NCc2c1c1c(c3c2-c2ccccc2C3)Cc2ccccc2-1` yielded an IC50 [2] of 277 nM and an IC50 [6] of 1410 nM.
`O=C1NCc2c1c1c3ccccc3[nH]c1c1oc3ccccc3c21` was tested, and the IC50 [2] was 270 nM, the IC50 [6] was 308 nM and the Activity [13] was “inactive”.
`O=C1NC(=O)c2c1c1c3ccccc3[nH]c1c1sc3ccccc3c21` gave an IC50 [2] of 58 nM and an IC50 [6] of 68 nM.
Molecule `O=C1NC(=O)c2c1c1c(c3[nH]c4ccccc4c23)Cc2ccccc2-1` has an IC50 [2] greater than 300 nM and an IC50 [6] greater than 300 nM.
With `O=C1NCc2c3c(c4[nH]c5ccccc5c4c21)-c1ccccc1C3` the Activity [2] was “inactive” and the Activity [6] was “inactive”.
Work on `O=C1NCc2c1c1c3ccccc3[nH]c1c1sc3ccccc3c21` yielded an IC50 [2] of 171 nM and an IC50 [6] of 1800 nM.
`O=C1NCc2c1c1c3ccccc3sc1c1[nH]c3ccccc3c21` was tested, and the inhibition [1] was less than 30%, the IC50 [2] was 26 nM and the inhibition [3] was less than 30%. The IC50 [15] was 88 nM, the inhibition [4] was less than 30% and the inhibition [5] was less than 30%. For the same molecule, the IC50 [6] was 111 nM, the inhibition [7] was less than 30% and the IC50 [8] was 2090 nM. It also gave an inhibition [9] of less than 30%, an inhibition [10] of less than 30% and an inhibition [11] of less than 30%. It also gave an Inhibition [12] of 3%, an IC50 (Protein kinase C (PKC)) greater than 1000 nM and an IC50 [16] greater than 300 nM. The Activity [13] was 138% and the inhibition [14] was less than 30%.
In the case of `O=C1NC(=O)c2c1c1c(c3c2-c2ccccc2C3)Cc2ccccc2-1`, the IC50 [2] is reported as greater than 300 nM, the IC50 [6] is reported as greater than 300 nM and the Activity [13] is reported as “inactive”.
In the case of `O=C1NCc2c1c1c3ccccc3[nH]c1c1[nH]c3ccccc3c21` [STAUROSPORINONE], the IC50 [2] is reported as 49 nM and the IC50 [6] is reported as 138 nM.
For `O=C1NC(=O)c2c1c1c3ccccc3ccc1c1[nH]c3ccccc3c21`, the IC50 [2] was 300 nM and the IC50 [6] was 300 nM.
In the case of `O=C1NCc2c1c1c3ccccc3oc1c1[nH]c3ccccc3c21`, the IC50 [2] is reported as 1110 nM, the IC50 [6] is reported as greater than 10000 nM and the Activity [13] is reported as “inactive”.
For `COC(=O)[C@]1(O)C[C@@H]2O[C@@]1(C)n1c3ccccc3c3c4c(c5c6ccccc6n2c5c31)C(=O)NC4`, the IC50 [8] was 45 nM.
In the case of `O=C1NCc2c3c(c4sc5ccccc5c4c21)Cc1ccccc1-3`, the IC50 [2] is reported as 110 nM and the IC50 [6] is reported as 615 nM.
For `O=C1NC(=O)c2c1c1c3ccccc3[nH]c1c1oc3ccccc3c21`, the IC50 [2] was greater than 300 nM, the IC50 [6] was greater than 300 nM and the Activity [13] was “inactive”.
In the case of `O=C1NCc2c1c1c3ccccc3sc1c1sc3ccccc3c21`, the IC50 [2] is reported as greater than 10000 nM, the IC50 [6] is reported as greater than 10000 nM and the Activity [13] is reported as “inactive”.
With `O=C1NCc2c1c1c(c3[nH]c4ccccc4c23)-c2ccccc2C1` the Activity [2] was “inactive” and the Activity [6] was “inactive”.
In the case of `O=C1NCc2c1c1c(c3[nH]c4ccccc4c23)Cc2ccccc2-1`, the inhibition [1] is reported as less than 30%, the IC50 [2] is reported as 40 nM and the inhibition [3] is reported as less than 30%. For the same molecule, the inhibition [4] was less than 30%, the inhibition [5] was less than 30% and the IC50 [6] was 69 nM. The inhibition [7] was less than 30%, the IC50 [8] was 364 nM and the inhibition [9] was less than 30%. The inhibition [10] was less than 30%, the inhibition [11] was less than 30% and the Inhibition [12] was 19%. For the same molecule, the IC50 (Protein kinase C (PKC)) was 1196 nM, the Activity [13] was 152% and the inhibition [14] was less than 30%.
Molecule `O=C1NC(=O)c2c1c1c(c3[nH]c4ccccc4c23)CCc2ccccc2-1` has an inhibition [1] of less than 30%, an IC50 [2] of 12 nM and an inhibition [3] of less than 30%. For the same molecule, the IC50 [15] was greater than 1000 nM, the inhibition [4] was less than 30% and the inhibition [5] was less than 30%. The IC50 [6] was 22 nM, the inhibition [7] was less than 30% and the IC50 [8] was 339 nM. The inhibition [9] was less than 30%, the inhibition [10] was less than 30% and the inhibition [11] was less than 30%. It also gave an IC50 (Protein kinase C (PKC)) of 83 nM, an IC50 [17] of 90 nM and an IC50 [16] greater than 300 nM. It also gave an Activity [13] of 178% and an inhibition [14] of less than 30%.
For `O=C1NC(=O)c2c1c1c(c3sc4ccccc4c23)Cc2ccccc2-1`, the IC50 [2] was greater than 300 nM and the IC50 [6] was greater than 300 nM.
`O=C1NCc2c3c(c4[nH]c5ccccc5c4c21)CCc1ccccc1-3` gave an inhibition [1] of less than 30%, an IC50 [2] of 22 nM and an inhibition [3] of less than 30%. It also gave an IC50 [15] greater than 1000 nM, an inhibition [4] of less than 30% and an inhibition [5] of less than 30%. For the same molecule, the IC50 [6] was 46 nM, the inhibition [7] was less than 30% and the IC50 [8] was 3450 nM. For the same molecule, the inhibition [9] was less than 30%, the inhibition [10] was less than 30% and the inhibition [11] was less than 30%. The IC50 (Protein kinase C (PKC)) was 205 nM, the IC50 [17] was 274 nM and the IC50 [16] was greater than 300 nM. The Activity [13] was 171% and the inhibition [14] was less than 30%.
For `O=C1NC(=O)c2c1c1c3ccccc3sc1c1sc3ccccc3c21`, the IC50 [2] was greater than 300 nM and the IC50 [6] was greater than 300 nM.
